pIC50: −log10 of the molar value. The source made the active and inactive calls. No cut-off for these calls is given here.
Experiments:
Mus musculus [1] = test: Toxicity in NOD/SCID mouse xenografted with human MIAPaCa2 cells assessed as body weight loss at 15 mg/kg administered once a week for 48 days; type: organism-based; conditions: in vivo, 1152 h
Summary of the method: (§1)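 MIA PaCa-2 xenografted NOD/SCID mice randomized at 75 mm3 into vehicle (n=4), once-weekly (n=3) or twice-weekly (n=4) groups; 15 mg/kg given once a week for 48 days or twice a week for 15 days. Body weight followed; mean ± SEM.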

MIA PaCa-2 [2] = test: Cytotoxicity against gemcitabine-resistant human MIAPaCa2 cells assessed as decrease in cell proliferation after 72 hrs by MTT assay; type: functional, cell-based; conditions: MIA PaCa-2, 72 h
Summary of the method: (§2)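 MTT assay. Cells (3000–8000/well) attached overnight in RPMI1640 with 10% FBS; the GR line was kept with 200 nM gemcitabine. Serial dilutions (30 nM–10 μM for most lines) were applied for 72 h. MTT was added at a final 300 μg/mL for 3 h at 37°C, formazan was dissolved in DMSO and A570 read. Inhibition = (1 − OD treated/OD control) × 100. IC50 given as mean ± SD, three independent experiments.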

[3] = Cytotoxicity against HPDEC assessed as decrease in cell proliferation after 72 hrs by MTT assay; type: cell-based; conditions: Homo sapiens; summary of the method: as §2
MIA PaCa-2 [4] = test: Antitumor activity against human MIAPaCa2 cells xenografted in NOD/SCID mouse assessed as tumor volume at 15 mg/kg administered once a week for 48 days (reference value: 1503 +/- 189 mm'3); type: functional
Summary of the method: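 MIA PaCa-2 cells (2.0 × 10^6 in RPMI1640) were injected subcutaneously into the dorsal flank of 6-week NOD/SCID mice. Mice were randomized at 75 mm3 mean tumor size (vehicle n=4, treated n=3) and dosed at 15 mg/kg once weekly for 48 days. Tumors were measured by caliper twice weekly, with V = d2 × D/2. Values are mean ± SEM, and p values are from an unpaired t test.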

MIA PaCa-2 [5] = test: Cytotoxicity against human MIAPaCa2 cells assessed as decrease in cell proliferation after 72 hrs by MTT assay; type: functional, cell-based; conditions: MIA PaCa-2, 72 h; summary of the method: as §2
MIA PaCa-2 [6] = test: Antitumor activity against human MIAPaCa2 cells xenografted in NOD/SCID mouse at 15 mg/kg administered twice a week for 15 days; type: functional, organism-based
Summary of the method: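 MIA PaCa-2 subcutaneous xenografts in NOD/SCID mice, randomized at 75 mm3. Test agent was given at 5 mg/kg five times a week. Gemcitabine was given at 15 mg/kg either once weekly for 48 days or twice weekly for 15 days. Groups were n=3–4. Tumor volume was measured by caliper, given as mean ± SEM, and compared by unpaired t test.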

Mus musculus [7] = test: Toxicity in NOD/SCID mouse xenografted with human MIAPaCa2 cells assessed as body weight loss at 15 mg/kg administered twice a week for 15 days; type: organism-based; conditions: in vivo, 360 h; summary of the method: as §1

In the case of Nc1ccn([C@@H]2O[C@H](CO)[C@@H](O)C2(F)F)c(=O)n1 [GEMCITABINE], the Activity (Mus musculus [1]) was “Non-Toxic”, the pIC50 (MIA PaCa-2 [2]) was 5.48 and the pIC50 [3] was 6.85. For the same molecule, the Activity (MIA PaCa-2 [4]) was 387 mm3, the pIC50 (MIA PaCa-2 [5]) was 6.96 and the Activity (MIA PaCa-2 [6]) was “Active”. The Activity (Mus musculus [7]) was “Non-Toxic”.
